{"data": "Published values of several laboratories", "target": "Ephrin type-A receptor 1 (EPHA1, Homo sapiens, UniProt P21709)", "Residues used in one study (P21709 26-976)": "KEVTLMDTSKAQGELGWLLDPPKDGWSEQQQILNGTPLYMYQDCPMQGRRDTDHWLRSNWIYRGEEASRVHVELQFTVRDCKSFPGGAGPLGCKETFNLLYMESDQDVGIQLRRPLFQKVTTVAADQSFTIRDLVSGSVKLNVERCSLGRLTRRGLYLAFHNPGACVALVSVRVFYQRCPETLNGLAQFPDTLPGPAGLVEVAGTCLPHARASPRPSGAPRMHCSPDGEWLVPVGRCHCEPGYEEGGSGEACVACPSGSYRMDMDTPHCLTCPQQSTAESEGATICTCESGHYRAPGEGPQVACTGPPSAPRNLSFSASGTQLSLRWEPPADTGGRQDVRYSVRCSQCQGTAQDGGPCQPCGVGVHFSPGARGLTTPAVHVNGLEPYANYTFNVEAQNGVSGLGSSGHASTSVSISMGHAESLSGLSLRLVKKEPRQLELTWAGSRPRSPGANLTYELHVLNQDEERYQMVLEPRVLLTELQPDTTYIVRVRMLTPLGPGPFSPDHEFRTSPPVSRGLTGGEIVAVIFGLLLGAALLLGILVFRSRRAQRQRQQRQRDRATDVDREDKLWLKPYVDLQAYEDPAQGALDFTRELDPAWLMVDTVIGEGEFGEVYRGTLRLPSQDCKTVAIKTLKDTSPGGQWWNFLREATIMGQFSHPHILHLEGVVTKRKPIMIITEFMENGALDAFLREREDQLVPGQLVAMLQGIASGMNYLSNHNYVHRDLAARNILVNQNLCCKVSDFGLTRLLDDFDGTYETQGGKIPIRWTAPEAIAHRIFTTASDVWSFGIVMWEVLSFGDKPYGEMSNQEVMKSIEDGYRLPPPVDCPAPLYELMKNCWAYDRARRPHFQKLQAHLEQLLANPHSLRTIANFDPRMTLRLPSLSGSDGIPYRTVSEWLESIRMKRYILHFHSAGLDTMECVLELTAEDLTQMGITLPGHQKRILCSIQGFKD", "note": "Each line is one published result; the experiments were not run side by side."}
{"Compound": "F[C@@H]1CCN(c2nccc(-c3cnn4ncccc34)n2)C1", "observed": "binding", "concentration": "1 µM", "endpoint": "remaining binding", "result": "79%"}
{"Compound": "O=C1Nc2ccc(Cl)cc2C1=Cc1cc(Cl)c(O)c(Cl)c1", "observed": "cell-free assay", "concentration": "0.5 µM", "endpoint": "remaining signal", "result": "88.9%"}
{"Compound": "c1ccc(CNc2nc(N3CCOc4ccccc43)nc3c2CCCC3)cc1", "observed": "target engagement in cells", "action": "inhibitor", "method": "chemoproteomics", "concentration": "20 mM", "endpoint": "inhibition", "result": "-26.1%"}
{"Compound": "CCS(=O)(=O)c1cc2cc(C[C@](O)(CC(C)(C)c3ccc(F)cc3C(N)=O)C(F)(F)F)[nH]c2cn1", "observed": "cell-free assay", "method": "competition with immobilised ligand", "concentration": "1 µM", "endpoint": "remaining binding", "result": "100%"}
{"Compound": "Cc1cc(NC(=O)c2cccc3cc(-c4cccc5[nH]nc(N)c45)ccc23)ccc1F", "observed": "enzyme activity", "action": "inhibitor", "concentration": "0.1 µM", "endpoint": "activity vs control", "result": "102%"}
{"Compound": "O=C(Nc1cccnn1)N1CCC(=Cc2cccc(Oc3ccc(C(F)(F)F)cn3)c2)CC1", "observed": "cell-free assay", "method": "competition with immobilised ligand", "concentration": "1 µM", "endpoint": "remaining binding", "result": "100%"}
{"Compound": "Cc1sc(C(=O)NC2COC2)cc1-n1cc(NC(=O)Nc2c(F)cccc2Cl)cn1", "observed": "enzyme activity", "action": "inhibitor", "concentration": "10 µM", "endpoint": "remaining activity", "result": "88.5%"}
{"Compound": "O=C(N[C@H]1CCCCC/C=C\\C2C[C@@]2(C(=O)O)NC(=O)[C@@H]2C[C@@H](Oc3ccncc3)CN2C1=O)OC1CCCC1 (some centres unmarked)", "observed": "cell-free assay", "method": "competition with immobilised ligand", "concentration": "1 µM", "endpoint": "remaining binding", "result": "90%"}
{"Compound": "O=C(Nc1cnn(-c2csc(C(=O)NC3COC3)c2)c1)Nc1ccccc1Cl", "observed": "enzyme activity", "action": "inhibitor", "concentration": "5 µM", "endpoint": "remaining activity", "result": "99.1%"}
{"Compound": "COc1cc(-c2cc(-c3ccc(N4CCNCC4)cc3)cnc2C)cc(OC)c1OC", "observed": "enzyme activity", "action": "inhibitor", "concentration": "0.1 µM", "endpoint": "inhibition", "result": "3%"}
{"Compound": "C[C@@H]1CCN(C(=O)CC#N)C[C@@H]1N(C)c1ncnc2[nH]ccc12", "observed": "cell-free assay", "concentration": "0.5 µM", "endpoint": "remaining signal", "result": "98%"}
{"Compound": "COc1cc2ncnc(Nc3ccc(Oc4ccccc4)c(C)c3C)c2cc1OC", "observed": "enzyme activity", "action": "inhibitor", "concentration": "1 µM", "endpoint": "inhibition", "result": "8%"}
{"Compound": "O=C(NCCCC1CCCCC1)c1ccc(CNC(=O)c2cnn(-c3ccccc3)c2C(F)(F)F)cc1", "observed": "cell-free assay", "method": "competition with immobilised ligand", "concentration": "0.1 µM", "endpoint": "remaining binding", "result": "100%"}
{"Compound": "CC/C(=N\\NC(=O)NCc1cccc(O)c1)c1ccc(O)c(C)c1O", "observed": "enzyme activity", "action": "inhibitor", "concentration": "0.1 µM", "endpoint": "inhibition", "result": "-1.2%"}
{"Compound": "Nc1ncnc2occ(-c3ccc(NC(=O)Nc4cc(C(F)(F)F)ccc4F)cc3)c12", "observed": "cell-free assay", "concentration": "20 µM", "endpoint": "remaining signal", "result": "0.5%"}
{"Compound": "CNC(=O)c1cc2c(Oc3ccc(NC(=O)C4(C(=O)Nc5ccc(F)cc5)CC4)cc3)ccnc2cc1OC", "observed": "enzyme activity", "action": "inhibitor", "method": "radiometric", "concentration": "1 µM", "endpoint": "inhibition", "result": "90%"}
{"Compound": "CNC(=O)c1cc(Oc2ccc(NC(=O)Nc3ccc(Cl)c(C(F)(F)F)c3)cc2)ccn1", "observed": "enzyme activity", "action": "inhibitor", "concentration": "10 µM", "endpoint": "inhibition", "result": "94%"}
{"Compound": "O=C(O)[C@@H]1[C@@H](Cn2nnc3ccccc3c2=O)CC[C@H]1C(=O)c1ccc(OCCC2CCOCC2)cc1", "observed": "cell-free assay", "method": "competition with immobilised ligand", "concentration": "1 µM", "endpoint": "remaining binding", "result": "100%"}
{"Compound": "Cc1ccc(Nc2nccc(N(C)c3ccc4c(C)n(C)nc4c3)n2)cc1S(N)(=O)=O", "observed": "enzyme activity", "action": "inhibitor", "concentration": "10 µM", "endpoint": "inhibition", "result": "85%"}
{"Compound": "CO[C@@H](C)c1c(Nc2ccc([C@@H](N(C)C(=O)C3CCS(=O)(=O)CC3)C(F)(F)F)cc2)cnc2cc(Cl)nn12", "observed": "cell-free assay", "method": "competition with immobilised ligand", "concentration": "1 µM", "endpoint": "remaining binding", "result": "97%"}
{"Compound": "COc1cc(Nc2c(C#N)cnc3cc(OCCCN4CCN(C)CC4)c(OC)cc23)c(Cl)cc1Cl", "observed": "cell-free assay", "concentration": "0.5 µM", "endpoint": "remaining signal", "result": "97.7%"}
{"Compound": "CCN(CC)CCNC(=O)c1c(C)[nH]c(/C=C2\\C(=O)Nc3ccc(F)cc32)c1C", "observed": "enzyme activity", "action": "inhibitor", "concentration": "0.3 µM", "endpoint": "inhibition", "result": "1%"}
{"Compound": "CN1CCN(c2cnc3c(C4CCN(C(=O)c5ccc(OC(F)(F)F)cc5N)CC4)ncnc3c2)CC1", "observed": "cell-free assay", "method": "competition with immobilised ligand", "concentration": "1 µM", "endpoint": "remaining binding", "result": "95%"}
{"Compound": "CC(C)(C)c1nc2c(s1)c1nc(N)ncc1c1ccc(NS(=O)(=O)c3c(F)cccc3F)c(F)c12", "observed": "enzyme activity", "action": "inhibitor", "method": "radiometric", "concentration": "1 µM", "endpoint": "remaining activity", "result": "94%"}
{"Compound": "Cc1ccc(C(=O)Nc2ccc(CN3CCN(C)CC3)c(C(F)(F)F)c2)cc1C#Cc1cnc2cccnn12", "observed": "cell-free assay", "concentration": "23.5 nM", "endpoint": "remaining signal", "result": "55%"}
{"Compound": "Nc1c(C(=O)NCc2ccc(C(=O)NCCCC3CCCCC3)cc2)cnn1-c1ccccc1", "observed": "cell-free assay", "method": "competition with immobilised ligand", "concentration": "0.1 µM", "endpoint": "remaining binding", "result": "100%"}
